High-throughput results: PubChem BioAssay, several laboratories
MrgX1 ag – agonists of human MrgX1 receptor, primary screen, HEK293 cells, Fluo-4 calcium flux. Fluo-4 calcium fluorescence, agonist mode; hits give high values. AID 588627, 2011. Mas-related G-protein coupled receptor member X1 (Homo sapiens), Q96LB2. B-score at 10 µM. hit rate 0.44% among 310,000;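 active = calcium response B-score plate-corrected fluorescence ratio at least 3 library SD, with starting fluorescence B-score inside 5 SD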
Target sequence (Q96LB2 whole entry, looked up): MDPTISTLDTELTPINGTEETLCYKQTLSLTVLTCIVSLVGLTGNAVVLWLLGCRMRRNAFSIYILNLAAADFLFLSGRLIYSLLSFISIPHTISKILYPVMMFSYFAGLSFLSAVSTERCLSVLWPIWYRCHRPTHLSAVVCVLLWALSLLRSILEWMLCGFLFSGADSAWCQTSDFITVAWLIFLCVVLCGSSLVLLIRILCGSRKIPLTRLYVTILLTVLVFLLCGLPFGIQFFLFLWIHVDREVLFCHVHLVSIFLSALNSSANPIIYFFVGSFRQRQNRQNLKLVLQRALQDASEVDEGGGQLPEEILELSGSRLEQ
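System: HEK293 cells stably expressing human MrgX1 receptor; Dosing: test compound in the initial addition of three; Schedule: overnight plating, then 30 min 37 °C plus 30 min room-temperature dye loading; Detection: kinetic calcium dye fluorescence, Fluo-4 NW; Controls: per-plate positive and negative controls for Z′ factor.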
MrgX1 antagonist – antagonists of human MrgX1 receptor, primary screen, HEK293 cells, Fluo-4 calcium flux; AID 588676, 2011; BAM8-22 antagonism; hits give low values; Mas-related G-protein coupled receptor member X1 (Homo sapiens), Q96LB2; B-score at 10 µM; hit rate 1.3% among 310,000;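 active = calcium-response B-score plate-corrected more than 3 library SD below zero, starting fluorescence within 5 deviations, no agonist response on first addition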;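 note: peak minus trough fluorescence over baseline after final BAM8-22 challenge near maximal dose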
KCC2 mod – KCC2 cotransporter modulators, thallium flux, primary screen, cell-based, HEK293 KCC2, FluoZin-2 fluorescence, MLSMR; hit rate 2.2% among 190,000; KCC2 cells, thallium flux FluoZin-2 fluorescence; B-score of Tl+ flux slope (higher = more flux/activation; lower = inhibition) at 10 µM;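 active = thallium flux slope and its plate-corrected score both differing from the plate sample mean at a set confidence after two filtering rounds, in either direction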;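 note: slope of fluorescence scaled to starting intensity during 10 to 20 s after thallium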
RGS4 block – RGS4 inhibitors, primary screen, cell-based, HEK293 M3R inducible RGS4, calcium flux; B-score at 10 µM; hit rate 0.45% among 310,000; Regulator of G-protein signaling 4 (Homo sapiens), P49798; Fluo-4 calcium flux; hits give high values; triggered by carbachol at its EC20;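 active = B-score, a plate-corrected calcium signal, over three deviations above library mean, with baseline fluorescence within five deviations of library mean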;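 note: RGS4 expression induced by doxycycline in cells with stable M3 receptor; B-score is computed from the integrated fluorescence ratio over baseline after carbachol; higher B-score means a larger calcium signal and so more RGS4 inhibition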
Target sequence (P49798 whole entry, looked up): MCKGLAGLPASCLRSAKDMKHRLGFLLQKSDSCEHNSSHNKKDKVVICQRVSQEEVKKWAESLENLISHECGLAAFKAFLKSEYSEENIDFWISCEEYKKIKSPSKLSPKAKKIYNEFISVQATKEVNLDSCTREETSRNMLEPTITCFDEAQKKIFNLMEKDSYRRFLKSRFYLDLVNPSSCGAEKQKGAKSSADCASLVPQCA
MrgX1 PAM – positive allosteric modulators of MrgX1, primary screen, HEK293 cells, Fluo-4 calcium flux | FDSS; hits give high values | hit rate 0.63% among 310,000 | B-score at 10 µM | Mas-related G-protein coupled receptor member X1 (Homo sapiens), Q96LB2;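 active = plate-corrected calcium response at least 3 library SD above typical, normal starting fluorescence, not activating the receptor alone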;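 note: compound read alongside a low EC10 to EC30 dose of BAM8-22 agonist; peak minus trough fluorescence over baseline measured at the second addition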
RGS4 pot – RGS4 potentiators or activators, primary screen, cell-based, HEK293 M3R inducible RGS4, calcium flux; carbachol calcium flux Fluo4; hits give low values; B-score at 10 µM; hit rate 0.92% among 310,000;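 active = B-score of the integrated calcium signal more than 4 SD below the library mean, with starting fluorescence not abnormally high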;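 note: negative B-score means reduced calcium response which marks RGS4 activation or potentiation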
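Material: M3R-expressing HEK293 line, RGS4 induced by doxycycline | Schedule: Overnight RGS4 induction, 30 min dye load 37 °C, 20 min compound RT | Measured by: Fluo4 fluorescence kinetic imaging of calcium | Read-out: Integrated calcium ratio converted to B score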
The depositor's hits bear a star. This is a sample that favours compounds with a hit; in the whole collection about 4.7% have one here.

Screening CC(C)Sc1cc(N2CCCC2)nc(-c2ccccc2Cl)n1 returned MrgX1 ag inactive, MrgX1 antagonist inactive, KCC2 mod -0.38, RGS4 block inactive, MrgX1 PAM inactive and RGS4 pot inactive.
For Cc1nn(-c2ccccc2)c(C)c1NC(=O)COC(=O)C1CC(=O)N(CCc2ccccc2)C1 (centres undefined) the results were MrgX1 ag inactive, MrgX1 antagonist inactive, RGS4 block inactive, MrgX1 PAM inactive and RGS4 pot inactive.
`Cc1[nH]n(-c2ccccc2)c(=O)c1C(c1cccc([N+](=O)[O-])c1)c1c(C)[nH]n(-c2ccccc2)c1=O` gave MrgX1 ag inactive, MrgX1 antagonist inactive, KCC2 mod -0.03, RGS4 block inactive, MrgX1 PAM inactive and RGS4 pot inactive.
For O=c1[nH]c(=O)n(Cc2ccco2)c2c1C(C(F)(F)F)(C(F)(F)F)N=C(CCc1ccccc1)N2 the results were MrgX1 ag inactive, MrgX1 antagonist inactive, RGS4 block inactive, MrgX1 PAM inactive and RGS4 pot inactive.
Cc1ccccc1CN1C(=O)C(C)S/C1=N/N=C/c1ccco1 (centres undefined) was read as MrgX1 ag inactive, MrgX1 antagonist inactive, KCC2 mod -0.46, RGS4 block inactive, MrgX1 PAM 13* and RGS4 pot inactive.
For CCOC(=O)c1ccc(NC(=O)CSc2nc(=O)n(CCN3CCOCC3)c3c2CCC3)cc1 the results were MrgX1 ag inactive, MrgX1 antagonist inactive, RGS4 block inactive, MrgX1 PAM inactive and RGS4 pot inactive.
For COCCn1c(-c2ccc(-c3ccc([N+](=O)[O-])cc3Br)o2)nc2c1c(=O)[nH]c(=O)n2CC(C)C the results were MrgX1 ag inactive, MrgX1 antagonist -6.2*, KCC2 mod -0.068, RGS4 block inactive, MrgX1 PAM inactive and RGS4 pot inactive.
CCN1CCN(c2nn3c(=O)c4ccccc4nc3c3ccccc23)CC1 was read as MrgX1 ag inactive, MrgX1 antagonist inactive, KCC2 mod 0.47, RGS4 block inactive, MrgX1 PAM inactive and RGS4 pot -8.6*.
`O=C(CSCc1ccc(Br)cc1)N=Nc1c(O)[nH]c2ccccc12` gave MrgX1 ag inactive, MrgX1 antagonist inactive, KCC2 mod 10*, RGS4 block inactive, MrgX1 PAM inactive and RGS4 pot inactive.
Screening O=C(Nc1nc(-c2cc(F)ccc2F)cs1)C1=NN(c2ccccc2)C(=O)CC1 returned MrgX1 ag inactive, MrgX1 antagonist inactive, KCC2 mod -0.93, RGS4 block inactive, MrgX1 PAM inactive and RGS4 pot inactive.
For CCN(Cc1ccccc1)C(=O)CCS(=O)(=O)c1ccc2c(c1)CCN2C(C)=O the results were MrgX1 ag inactive, MrgX1 antagonist inactive, RGS4 block inactive, MrgX1 PAM inactive and RGS4 pot inactive.
`CCOc1cc(/C=N/NC(=O)c2nn(C)cc2Br)ccc1OCc1ccccc1` gave MrgX1 ag inactive, MrgX1 antagonist -6.8*, KCC2 mod -0.44, RGS4 block inactive, MrgX1 PAM inactive and RGS4 pot inactive.
`Cc1cc(OCC(=O)N(Cc2ccccc2)C2CCS(=O)(=O)C2)ccc1Cl` (centres undefined) gave MrgX1 ag inactive, MrgX1 antagonist inactive, RGS4 block inactive, MrgX1 PAM inactive and RGS4 pot inactive.
Screening Cc1ccnc(NC(=S)NC(=O)c2cccs2)c1 returned MrgX1 ag inactive, MrgX1 antagonist inactive, KCC2 mod 26*, RGS4 block inactive, MrgX1 PAM inactive and RGS4 pot inactive.
`CN(C)CCCOc1cccc(Oc2ccccc2)c1` gave MrgX1 ag inactive, MrgX1 antagonist inactive, KCC2 mod 1.3, RGS4 block inactive, MrgX1 PAM inactive and RGS4 pot -7.5*.
For CCOc1cccc(C(=O)NC(=S)Nc2ccccc2)c1 the results were MrgX1 ag inactive, MrgX1 antagonist inactive, KCC2 mod 19*, RGS4 block inactive, MrgX1 PAM inactive and RGS4 pot inactive.
For CN(C(=O)COc1ccccc1C(=O)NCCOc1ccccc1)c1ccccc1 the results were MrgX1 ag inactive, MrgX1 antagonist -5.7*, KCC2 mod -1.2, RGS4 block inactive, MrgX1 PAM inactive and RGS4 pot -9.2*.
For Cn1cnnc1Sc1ccc(/C=C(\CC(=O)O)c2nc3ccccc3s2)cc1[N+](=O)[O-] the results were MrgX1 ag inactive, MrgX1 antagonist inactive, KCC2 mod -1.5, RGS4 block inactive, MrgX1 PAM inactive and RGS4 pot inactive.
`CCOCCOC(=O)C(C)Oc1ccc(Oc2nc(Cl)ccc2Cl)cc1` (centres undefined) gave MrgX1 ag inactive, MrgX1 antagonist -8.5*, KCC2 mod -0.8, RGS4 block inactive, MrgX1 PAM inactive and RGS4 pot inactive.
CCC1CCCCN1C(=O)COc1ccccc1NC(C)=O (centres undefined) was read as MrgX1 ag inactive, MrgX1 antagonist inactive, KCC2 mod -0.41, RGS4 block inactive, MrgX1 PAM inactive and RGS4 pot inactive.
For CCOC(=O)c1sc(=S)n(-c2ccccc2Cl)c1C the results were MrgX1 ag inactive, MrgX1 antagonist inactive, KCC2 mod -0.85, RGS4 block inactive, MrgX1 PAM inactive and RGS4 pot -9.3*.
`CC1(C)CC2CC(C)(CN2S(=O)(=O)c2ccc(C(=O)Nc3cc(S(=O)(=O)N4CCOCC4)ccc3Cl)cc2)C1` (centres undefined) gave MrgX1 ag inactive, MrgX1 antagonist inactive, KCC2 mod -0.052, RGS4 block inactive, MrgX1 PAM inactive and RGS4 pot -7.2*.
O=C(OC1CCCCC1)c1ccc(NC(=O)C2CCCCC2)cc1 was read as MrgX1 ag inactive, MrgX1 antagonist inactive, KCC2 mod -0.29, RGS4 block inactive, MrgX1 PAM inactive and RGS4 pot -7*.
`Cc1cccc(-c2nc3c(c(SCC(=O)N4CCOCC4)n2)Cc2c(CO)cnc(C)c2O3)c1` gave MrgX1 ag inactive, MrgX1 antagonist inactive, RGS4 block inactive, MrgX1 PAM inactive and RGS4 pot inactive.
`O=C(N/N=C/c1ccc2c(c1)OCO2)C1CC1` gave MrgX1 ag inactive, MrgX1 antagonist -5.4*, RGS4 block inactive, MrgX1 PAM inactive and RGS4 pot inactive.
For CCOCCCNC(=O)c1cn(CC)c2ccc(S(=O)(=O)N3CCC(C)CC3)cc2c1=O the results were MrgX1 ag inactive, MrgX1 antagonist inactive, RGS4 block inactive, MrgX1 PAM inactive and RGS4 pot inactive.
